Results pooled from the literature.
Cell line: NCI-H460
Effect on: cell growth or viability

| SMILES | test | conditions | IC50 |
| --- | --- | --- | --- |
| O=C(O)/C=C/c1ccc(O)c(O)c1 | MTT |  | 3.9 µM |
| CC[C@@]1(O)C(=O)OCc2c1cc1n(c2=O)Cc2cc3ccccc3nc2-1 |  | 72 h | < 0.01 µM |
| CCC(=O)Nc1cc(Nc2nc(N3CCc4sccc4C3)c3cccnc3n2)c(OC)cc1N1CCN(CC)CC1 | MTT |  | 1.16 µM |
| OCC(CCc1ccc(O)cc1)c1ccc(O)cc1 (centres unmarked) | MTT | 24 h | 55 µg/mL |
| C=CC(=O)Nc1cc(Nc2nccc(-c3cn(C)c4ccccc34)n2)c(OC)cc1N(C)CCN(C)C | MTT |  | 1.97 µM |
| COc1ccc(C/C=C(/CO)c2ccc(OC)cc2)cc1 | MTT | 24 h | 30.9 µg/mL |
| COc1cccc2c1C(=O)c1c(O)c3c(c(O)c1C2=O)C[C@@](O)(C(=O)CO)C[C@@H]3O[C@H]1C[C@H](N)[C@H](O)[C@H](C)O1 | SRB |  | 4.29 µM |
| COc1ccc(C/C=C/c2cc(OC)cc(OC)c2)cc1 | MTT | 24 h | 77.3 µg/mL |
| COc1cc(N(C)CCN(C)C)c(NC(=O)/C=C/C(C)C)cc1Nc1nc(Nc2cnn(C)c2)c2sccc2n1 | MTT |  | 2.25 µM |
| COc1cc(CNC(=O)CCCC/C=C/C(C)C)ccc1OCc1cn(-c2ccc(C(F)(F)F)cc2)nn1 | SRB |  | 6.65 µM |
| COc1cc(N(C)CCN(C)C)c(NC(=O)C=C(C)C)cc1Nc1nc(N2CCc3sccc3C2)c2sccc2n1 | MTT |  | 0.533 µM |
| O=c1[nH]cc(S(=O)(=O)Nc2cccc(-c3nnc(-c4cccc(Cl)c4)o3)c2)c(=O)[nH]1 | MTT | 24 h | 2.83 µM |
| COc1ccc(-c2cc(=O)c3c(O)c(OC)c(OC)cc3o2)cc1O |  | 48 h | 37.5 µM |
| COc1cc(/C=C/Cc2ccc(O)c(OC)c2)ccc1O | MTT | 24 h | 17.5 µg/mL |
| COc1cc(Nc2nccc(-c3cnn4nc(OC)ccc34)n2)cc(C(F)(F)F)c1 | ATP luminescence |  | 0.33 µM |
| O=c1[nH]cc(F)c(=O)[nH]1 | MTT | 72 h | 3 µM |
| C=CC(=O)Nc1cc(Nc2nc(N3CCc4sccc4C3)c3cccnc3n2)c(OC)cc1N1CCN(CC)CC1 | MTT |  | 0.652 µM |
| O=C1NCCc2[nH]c(-c3ccncc3)cc21 |  |  | 10 µM |
| CC(=O)c1cccc(/N=N/c2cc(/C=C/C(=O)O)ccc2O)c1 | MTT |  | > 50 µM |
| O=c1[nH]cc(F)c(=O)[nH]1 | MTT | 48 h | 43.1 µM |
| C=CC(=O)Nc1cc(Nc2nc(N3CCc4sccc4C3)c3cccnc3n2)c(OC)cc1N(C)CCN(C)C | MTT |  | 5.68 µM |
| CC(=O)c1ccc(N=Nc2c(C(=O)O)cc(O)c(O)c2O)cc1 | MTT |  | 13.6 µM |
| C=CC(=O)Nc1cc(Nc2nc(Nc3cnn(C)c3)c3sccc3n2)c(OC)cc1N(C)CCN(C)C | MTT |  | > 50 µM |
| Oc1ccc(C/C=C(/COCc2ccccc2)c2ccc(OCc3ccccc3)cc2)cc1 | MTT | 24 h | 27.9 µg/mL |
| Cc1cccc(-n2ncc(Br)c(Br)c2=O)c1 | resazurin | 96 h | 1.43 µM |
| Cc1ccc(-c2ccc(O)cc2)c(C(=C2C=CC(=O)C=C2)c2ccc(O)cc2)c1C#Cc1ccc(O)cc1 | MTT | 48 h | 15.5 µM |
| O=C(O)c1cc(O)c(O)c(O)c1 | MTT |  | 14.9 µM |
| COc1ccc(C/C=C/c2ccc(O)cc2)cc1 | MTT | 24 h | 14.1 µg/mL |
| C=C(Cl)C(=O)Nc1cc(Nc2nc(N3CCc4sccc4C3)c3sccc3n2)c(OC)cc1N(C)CCN(C)C | MTT |  | 2.33 µM |
